In ChEMBL document CHEMBL1125285, “Gastrin releasing peptide antagonists with improved potency and stability” (J Med Chem, 1991):
Non-standard residues stand in square brackets, D forms with d. Residues, ends and D or L forms follow the SMILES beside them. *: point of attachment. NHCH(iBu)2 = CC(C)CC(CC(C)C)N*; X1 = CC(C)CCOC[C@H](CC(C)C)N*; X11 = CCCCC[C@@H](CC(C)C)N*; Leu(ol) = CC(C)C[C@H](N)CO; X10 = CCCOC[C@H](CC(C)C)N*; X4 = CCCCCC[C@H](CC(C)C)N*; X12 = CCCC[C@H](CC(C)C)N*; X8 = CCCC[C@@H](CC(C)C)N*; X5 = CCOC[C@H](CC(C)C)N*; X9 = CCC[C@@H](CC(C)C)N*; X3 = COC[C@H](CC(C)C)N*; X6 = CCC[C@H](CC(C)C)N*; X2 = CCCCC(CCCC)N*

What was measured:
[1] = target: Gastrin-releasing peptide receptor (Mus musculus, UniProt P21729); experiment: Inhibition against Swiss 3T3 murine fibroblast cells.; type: functional, cell-based
In short: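 Competitive binding on confluent Swiss 3T3 monolayers grown in DMEM with 10% FBS and 2 mM glutamine. [3H-Phe15]GRP-15-27 amide used at 2 nM final, at 15 °C for 1–2 h. Nonspecific binding defined with excess unlabeled GRP. Run in triplicate in at least two trials; mean IC50 reported.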

[2] = Compound was evaluated for mitogenic stimulation against Swiss 3T3 murine fibroblast cells.; type: functional, cell-based, Mus musculus
In short: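 Confluent Swiss 3T3 monolayers held in serum-free DMEM for 48 h, then peptide and 23 nM [3H]thymidine added. After 48 h more, cells detached with trypsin/5 mM EDTA and filter-harvested to measure [3H]thymidine uptake. EC50 is the mean of at least two independent experiments.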

Chain of Gastrin-releasing peptide receptor (P21729 whole entry): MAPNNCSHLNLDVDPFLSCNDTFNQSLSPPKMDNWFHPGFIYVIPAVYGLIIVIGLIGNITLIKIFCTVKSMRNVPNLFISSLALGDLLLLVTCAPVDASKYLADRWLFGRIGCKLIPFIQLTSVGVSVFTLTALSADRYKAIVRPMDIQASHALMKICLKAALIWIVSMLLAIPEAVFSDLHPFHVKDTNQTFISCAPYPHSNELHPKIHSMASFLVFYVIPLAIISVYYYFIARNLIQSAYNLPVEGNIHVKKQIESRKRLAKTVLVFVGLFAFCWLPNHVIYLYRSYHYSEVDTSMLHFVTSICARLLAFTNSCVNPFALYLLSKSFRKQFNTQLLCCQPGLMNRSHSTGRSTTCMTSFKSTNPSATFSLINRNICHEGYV

IC50 [1]	SMILES	EC50 [2]
410 nM	CCOC[C@H](CC(C)C)NC(=O)[C@H](Cc1c[nH]cn1)NC(=O)[C@H](C)NC(=O)[C@@H](NC(=O)[C@H](C)NC(=O)[C@H](Cc1c[nH]c2ccccc12)NC(=O)[C@H](Cc1c[nH]cn1)NC(C)=O)C(C)C	
1.8 nM	CSCC[C@H](NC(=O)[C@H](CC(C)C)NC(=O)[C@H](Cc1c[nH]cn1)NC(=O)CNC(=O)[C@@H](NC(=O)[C@H](C)NC(=O)[C@H](Cc1c[nH]c2ccccc12)NC(=O)[C@H](Cc1c[nH]cn1)NC(C)=O)C(C)C)C(N)=O	0.2 nM
3.3 nM	CCCCC(CCCC)NC(=O)[C@H](Cc1cnc[nH]1)NC(=O)CNC(=O)[C@@H](NC(=O)[C@H](C)NC(=O)[C@H](Cc1c[nH]c2ccccc12)NC(=O)[C@H](Cc1cnc[nH]1)NC(C)=O)C(C)C (Ac-HWAVGH-X2)	
4.9 nM	CCC[C@@H](CC(C)C)NC(=O)[C@H](Cc1c[nH]cn1)NC(=O)CNC(=O)[C@@H](NC(=O)[C@H](C)NC(=O)[C@H](Cc1c[nH]c2ccccc12)NC(=O)[C@H](Cc1c[nH]cn1)NC(C)=O)C(C)C (Ac-HWAVGH-X9)	
2.8 nM	CCCCCC[C@H](CC(C)C)NC(=O)[C@H](Cc1c[nH]cn1)NC(=O)CNC(=O)[C@@H](NC(=O)[C@H](C)NC(=O)[C@H](Cc1c[nH]c2ccccc12)NC(=O)[C@H](Cc1c[nH]cn1)NC(C)=O)C(C)C (Ac-HWAVGH-X4)	
81 nM	CC(=O)N[C@@H](Cc1c[nH]cn1)C(=O)N[C@@H](Cc1c[nH]c2ccccc12)C(=O)N[C@@H](C)C(=O)N[C@H](C(=O)NCC(=O)N[C@@H](Cc1c[nH]cn1)C(=O)N[C@H](CO)CC(C)C)C(C)C (Ac-HWAVGH[Leu(ol)])	
1.4 nM	CCCC[C@H](CC(C)C)NC(=O)[C@H](Cc1cnc[nH]1)NC(=O)CNC(=O)[C@@H](NC(=O)[C@H](C)NC(=O)[C@H](Cc1c[nH]c2ccccc12)NC(=O)[C@H](Cc1cnc[nH]1)NC(C)=O)C(C)C (Ac-HWAVGH-X12)	
5 nM	CCOC[C@H](CC(C)C)NC(=O)[C@H](Cc1c[nH]cn1)NC(=O)[C@@H](C)NC(=O)[C@@H](NC(=O)[C@H](C)NC(=O)[C@H](Cc1c[nH]c2ccccc12)NC(=O)[C@H](Cc1c[nH]cn1)NC(C)=O)C(C)C	
3.2 nM	CCCOC[C@H](CC(C)C)NC(=O)[C@H](Cc1c[nH]cn1)NC(=O)CNC(=O)[C@@H](NC(=O)[C@H](C)NC(=O)[C@H](Cc1c[nH]c2ccccc12)NC(=O)[C@H](Cc1c[nH]cn1)NC(C)=O)C(C)C (Ac-HWAVGH-X10)	
8.3 nM	COC[C@H](CC(C)C)NC(=O)[C@H](Cc1c[nH]cn1)NC(=O)CNC(=O)[C@@H](NC(=O)[C@H](C)NC(=O)[C@H](Cc1c[nH]c2ccccc12)NC(=O)[C@H](Cc1c[nH]cn1)NC(C)=O)C(C)C (Ac-HWAVGH-X3)	
11 nM	CC(=O)N[C@@H](Cc1c[nH]cn1)C(=O)N[C@@H](Cc1c[nH]c2ccccc12)C(=O)N[C@@H](C)C(=O)N[C@H](C(=O)NCC(=O)N[C@@H](Cc1c[nH]cn1)C(=O)N[C@H](COCCC(C)C)CC(C)C)C(C)C (Ac-HWAVGH-X1)	
1.2 nM	CC(=O)N[C@@H](Cc1c[nH]cn1)C(=O)N[C@@H](Cc1c[nH]c2ccccc12)C(=O)N[C@@H](C)C(=O)N[C@H](C(=O)NCC(=O)N[C@@H](Cc1c[nH]cn1)C(=O)NC(CC(C)C)CC(C)C)C(C)C (Ac-HWAVGH-{NHCH(iBu)2})	
11 nM	CCCCC[C@@H](CC(C)C)NC(=O)[C@H](Cc1c[nH]cn1)NC(=O)CNC(=O)[C@@H](NC(=O)[C@H](C)NC(=O)[C@H](Cc1c[nH]c2ccccc12)NC(=O)[C@H](Cc1c[nH]cn1)NC(C)=O)C(C)C (Ac-HWAVGH-X11)	
2.4 nM	CCCC[C@@H](CC(C)C)NC(=O)[C@H](Cc1c[nH]cn1)NC(=O)CNC(=O)[C@@H](NC(=O)[C@H](C)NC(=O)[C@H](Cc1c[nH]c2ccccc12)NC(=O)[C@H](Cc1c[nH]cn1)NC(C)=O)C(C)C (Ac-HWAVGH-X8)	
6.2 nM	CCOC[C@H](CC(C)C)NC(=O)[C@H](Cc1c[nH]cn1)NC(=O)CNC(=O)[C@@H](NC(=O)[C@H](C)NC(=O)[C@H](Cc1c[nH]c2ccccc12)NC(=O)[C@H](Cc1c[nH]cn1)NC(C)=O)C(C)C (Ac-HWAVGH-X5)	
2.6 nM	CCC[C@H](CC(C)C)NC(=O)[C@H](Cc1cnc[nH]1)NC(=O)CNC(=O)[C@@H](NC(=O)[C@H](C)NC(=O)[C@H](Cc1c[nH]c2ccccc12)NC(=O)[C@H](Cc1cnc[nH]1)NC(C)=O)C(C)C (Ac-HWAVGH-X6)	
3.2 nM	CSCC[C@H](NC(=O)[C@H](CC(C)C)NC(=O)[C@H](Cc1c[nH]cn1)NC(=O)[C@@H](C)NC(=O)[C@@H](NC(=O)[C@H](C)NC(=O)[C@H](Cc1c[nH]c2ccccc12)NC(=O)[C@H](Cc1c[nH]cn1)NC(C)=O)C(C)C)C(N)=O	0.2 nM
4.1 nM	CSCC[C@H](NC(=O)[C@H](CC(C)C)NC(=O)[C@H](Cc1c[nH]cn1)NC(=O)CNC(=O)[C@@H](NC(=O)[C@H](C)NC(=O)[C@H](Cc1c[nH]c2ccccc12)NC(=O)[C@H](Cc1c[nH]cn1)NC(=O)C(C)(C)C)C(C)C)C(N)=O	0.2 nM
180 nM	CSCC[C@H](NC(=O)[C@H](CC(C)C)NC(=O)[C@H](Cc1c[nH]cn1)NC(=O)[C@H](C)NC(=O)[C@@H](NC(=O)[C@H](C)NC(=O)[C@H](Cc1c[nH]c2ccccc12)NC(=O)[C@H](Cc1c[nH]cn1)NC(C)=O)C(C)C)C(N)=O	20 nM
